Assay results published in ChEMBL document CHEMBL5523695, “Discovery of small molecule benzothiazole and indole derivatives tackling tau 2N4R and α-synuclein fibrils” (Bioorg Med Chem, 2024).

Biological target: Alpha-synuclein (Homo sapiens) (UniProt P37840)
Assay: Inhibition of recombinant alpha-Synuclein (unknown origin) aggregation assessed as reduction in fluorescence intensity by measuring residual activity at 100 uM measured every 20 mins for 40 to 70 hrs by Thioflavin T based fluorescence analysis relative to control
Settings: time 40-70 hrs
Summary of the method: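 Recombinant α-syn (2 μM final) in 10 mM PBS pH 7.4 with 0.5 mM SDS and 300 mM NaCl. Compound at 100 μM final, ThT 20 μM, one borosilicate bead per well. Read at 37 °C every 20 min after 10 s shaking, ex 440/em 485 nm, for 40–70 h. Background was ThT plus 0.25 % DMSO without protein. Plateau fluorescence expressed as % of control, triplicates, mean ± SEM.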

| Activity [%] | SMILES |
| --- | --- |
| 32.7 | COc1cccc2sc(NS(=O)(=O)c3ccccc3C)nc12 |
| 40.3 | O=C(Nc1ccc2[nH]ccc2c1)Nc1ccccc1I |
| 107 | COc1cccc2sc(NC(=O)c3ccccc3)nc12 |
| 74.6 | COc1cccc2sc(NS(=O)(=O)c3ccccc3)nc12 |
| 53.8 | COc1cccc2sc(NS(=O)(=O)c3ccc(C(F)(F)F)cc3)nc12 |
| 103 | COc1cccc2sc(NC(=O)c3ccc(F)cc3)nc12 |
| 262 | COc1cccc2sc(NC(=O)c3ccccc3Cl)nc12 |
| 148 | COc1cccc2sc(NC(=O)Nc3ccccc3C)nc12 |
| > 200 | COc1cccc2sc(NC(=O)Nc3cc(Cl)cc(Cl)c3)nc12 |
| 94.8 | COc1cccc2sc(NC(=O)Nc3ccc(C(F)(F)F)cc3)nc12 |
| 63.5 | O=[N+]([O-])c1ccc(S(=O)(=O)Nc2ccc3cc[nH]c3c2)cc1 |
| > 200 | COc1cccc2sc(NC(=O)c3ccc(Br)cc3)nc12 |
| 43.1 | COc1cccc2sc(NS(=O)(=O)c3ccc(Br)cc3)nc12 |
| 141 | COc1cccc2sc(NC(=O)Nc3ccc(I)cc3)nc12 |
| 83.9 | O=[N+]([O-])c1ccc(S(=O)(=O)Nc2cccc3[nH]ccc23)cc1 |
| > 200 | COc1cccc2sc(NC(=O)Nc3ccccc3F)nc12 |
| 39.3 | COc1cccc2sc(NS(=O)(=O)c3cc(Cl)cc(Cl)c3)nc12 |
| 78.1 | COc1cccc2sc(NC(=O)Nc3cccc([N+](=O)[O-])c3)nc12 |
| 64.4 | COc1cccc2sc(NC(=O)Nc3ccccc3[N+](=O)[O-])nc12 |
| 41 | COc1cccc2sc(NS(=O)(=O)c3ccccc3[N+](=O)[O-])nc12 |
| 182 | COc1ccccc1C(=O)Nc1nc2c(OC)cccc2s1 |
| 98.7 | COc1cccc2sc(NC(=O)c3ccccc3F)nc12 |
| 40.3 | COc1cccc2sc(NS(=O)(=O)c3ccc(Cl)cc3)nc12 |
| 45.4 | COc1cccc2sc(NC(=O)c3ccc([N+](=O)[O-])cc3)nc12 |
| 40.1 | COc1cccc2sc(NS(=O)(=O)c3cccc([N+](=O)[O-])c3)nc12 |
| 128 | COc1cccc2sc(NC(=O)c3ccc(C#N)cc3)nc12 |
| 84.7 | COc1cccc2sc(NC(=O)c3cccc(C(F)(F)F)c3)nc12 |
| 95.4 | COc1cccc2sc(NC(=O)c3cc(Cl)cc(Cl)c3)nc12 |

Second part, the compound before the results:

| SMILES | Activity [%] |
| --- | --- |
| COc1cccc2sc(NS(=O)(=O)c3ccccc3Cl)nc12 | 19.3 |
| COc1cccc2sc(NC(=O)Nc3ccc(F)cc3)nc12 | 145 |
| COc1ccccc1NC(=O)Nc1nc2c(OC)cccc2s1 | 199 |
| COc1cccc2sc(NC(=O)Nc3ccccc3)nc12 | 130 |
| COc1cccc2sc(NS(=O)(=O)c3ccc(I)cc3)nc12 | 42.8 |
| COc1cccc2sc(NS(=O)(=O)c3ccc(F)cc3)nc12 | 70.4 |
| COc1cccc2sc(NC(=O)c3ccc(I)cc3)nc12 | > 200 |
| O=S(=O)(Nc1cccc2[nH]ccc12)c1ccccc1I | 74.8 |
| COc1cccc2sc(NC(=O)c3ccc(F)cc3F)nc12 | 128 |
| O=S(=O)(Nc1ccc2cc[nH]c2c1)c1ccccc1I | 104 |
| COc1cccc2sc(NC(=O)Nc3cccc(C(F)(F)F)c3)nc12 | > 200 |
| COc1cccc2sc(NC(=O)Nc3ccc(Br)cc3)nc12 | 170 |
| COc1cccc2sc(NC(=O)Nc3ccc([N+](=O)[O-])cc3)nc12 | 79 |
| COc1cccc2sc(NS(=O)(=O)c3cccs3)nc12 | 41.6 |
| O=C(Nc1ccc2cc[nH]c2c1)Nc1ccccc1I | 83.4 |
| COc1cccc2sc(NC(=O)Nc3cccs3)nc12 | 41.6 |
| COc1cccc2sc(NC(=O)c3cccc([N+](=O)[O-])c3)nc12 | 48.1 |
| O=C(Nc1ccccc1I)Nc1cccc2[nH]ccc12 | 38.3 |
| COc1cccc2sc(NC(=O)Nc3ccc(Cl)cc3)nc12 | 173 |
| COc1cccc2sc(NC(=O)c3ccccc3C)nc12 | 137 |
| COc1cccc2sc(NC(=O)Nc3ccc(F)cc3F)nc12 | 184 |
